Test results from ChEMBL document CHEMBL1932977, “Synthesis of pyrazolo[3,4-b]pyridines under microwave irradiation in multi-component reactions and their antitumor and antimicrobial activities - Part 1” (Eur J Med Chem, 2012).
Values after ≈ are worked out from the molar mass of the structure shown. Active and inactive are the calls of the source. The rule behind the calls is not given here.

Assays:
Bacillus = test: Antibacterial activity against Bacillus at 10 mg/ml after 24 hrs by cut-plug method; format: functional
In short: (§1)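 Cut-plug agar diffusion. Bacteria grown on nutrient agar and fungi on Sabouraud agar slopes, strains from a university culture collection. Plates seeded with 1 ml of diluted inoculum (10⁷ CFU/ml) spread after solidification. Wells cut and filled with compound in DMSO at 10 mg/ml. Plates incubated at 30 °C for 24 h, then inhibition-zone diameters (mm) measured.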

Escherichia coli = test: Antibacterial activity against Escherichia coli at 10 mg/ml after 24 hrs by cut-plug method; format: functional; in short: as §1
Enterobacter cloacae = test: Antibacterial activity against Enterobacter cloacae at 10 mg/ml after 24 hrs by cut-plug method; format: functional; in short: as §1
Serratia = test: Antibacterial activity against Serratia at 10 mg/ml after 24 hrs by cut-plug method; format: functional; in short: as §1
Penicillium expansum = test: Antifungal activity against Penicillium expansum at 10 mg/ml after 24 hrs by cut-plug method; format: functional; in short: as §1
Fusarium oxysporum = test: Antifungal activity against Fusarium oxysporum at 10 mg/ml after 24 hrs by cut-plug method; format: functional; in short: as §1
HepG2 = test: Cytotoxicity against human HepG2 by sulforhodamie B colorimetric assay; format: functional, cell-based
In short: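 HEPG2 human liver cancer cells, compound-treated against untreated control. Read by SRB: TCA-fixed cultures stained 30 min with 0.4% w/v SRB in 1% acetic acid, bound dye extracted with 10 mM Tris, optical density read on a plate reader. Surviving fraction as percent growth. IC50 estimated by probit regression.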

[1] = Homo sapiens, HepG2, read-out: IC50

SMILES | diameter of the inhibition zone (DIZ) (Bacillus) | diameter of the inhibition zone (DIZ) (Escherichia coli) | diameter of the inhibition zone (DIZ) (Enterobacter cloacae) | diameter of the inhibition zone (DIZ) (Serratia) | diameter of the inhibition zone (DIZ) (Penicillium expansum) | diameter of the inhibition zone (DIZ) (Fusarium oxysporum) | IC50 (HepG2; hepg2) | IC50 (HepG2; [1]) [µg/mL]
CCN(CC)c1ccc(-c2cc(C(=O)O)nc3c2c(-c2cccnc2)nn3-c2ccccc2)cc1 | inactive | inactive | inactive | inactive | inactive | – | – | –
COc1ccc(-c2c(C#N)c(-c3ccccc3)nc3c2c(-c2cccnc2)nn3-c2ccccc2)cc1 | inactive | inactive | inactive | inactive | inactive | inactive | Not Active | –
O=C(O)c1cc(-c2ccc(Br)cc2)c2c(-c3cccnc3)nn(-c3ccccc3)c2n1 | inactive | inactive | inactive | – | inactive | inactive | – | –
COc1ccc(-c2c(C#N)c(-c3ccc(Cl)cc3)nc3c2c(-c2cccnc2)nn3-c2ccccc2)cc1 | inactive | inactive | inactive | inactive | inactive | inactive | – | 4 (≈ 7.78 µM)
O=C(O)c1cc(-c2ccc(O)cc2)c2c(-c3cccnc3)nn(-c3ccccc3)c2n1 | inactive | inactive | inactive | – | inactive | – | – | –
O=C(O)c1cc(-c2ccccc2)c2c(-c3cccnc3)nn(-c3ccccc3)c2n1 | inactive | inactive | inactive | – | inactive | inactive | – | –
COc1ccc(-c2cc(C(=O)O)nc3c2c(-c2cccnc2)nn3-c2ccccc2)cc1 | – | – | – | – | inactive | – | – | –
COc1ccc(-c2c(C#N)c(-c3ccc([N+](=O)[O-])cc3)nc3c2c(-c2cccnc2)nn3-c2ccccc2)cc1 | inactive | – | inactive | inactive | – | inactive | – | 13.5 (≈ 25.7 µM)
COc1ccc(-c2c(C#N)c(-c3cccnc3)nc3c2c(-c2cccnc2)nn3-c2ccccc2)cc1 | – | inactive | inactive | inactive | inactive | inactive | – | 3.73 (≈ 7.76 µM)
COc1ccc(-c2c(C#N)c(-c3ccc(F)cc3)nc3c2c(-c2cccnc2)nn3-c2ccccc2)cc1 | inactive | inactive | inactive | – | inactive | inactive | – | 3.43 (≈ 6.89 µM)
COc1cccc2c1C(=O)c1c(O)c3c(c(O)c1C2=O)C[C@@](O)(C(=O)CO)C[C@@H]3O[C@H]1C[C@H](N)[C@H](O)[C@H](C)O1 [DOXORUBICIN] | – | – | – | – | – | – | – | 3.73 (≈ 6.86 µM)
COc1ccc(-c2c(C#N)c(-c3ccc(C)cc3)nc3c2c(-c2cccnc2)nn3-c2ccccc2)cc1 | inactive | – | inactive | – | inactive | inactive | – | 4.34 (≈ 8.79 µM)
CN(C)c1ccc(-c2cc(C(=O)O)nc3c2c(-c2cccnc2)nn3-c2ccccc2)cc1 | inactive | inactive | – | – | inactive | – | – | –
